Assay results reported in ChEMBL document CHEMBL4024779, “Novel Terminal Bipheny-Based Diapophytoene Desaturases (CrtN) Inhibitors as Anti-MRSA/VISR/LRSA Agents with Reduced hERG Activity” (J Med Chem, 2018).
Active and inactive are the calls of the source. The calls are words filed in the database; no cut-off is given here.

What was measured:
Cytochrome P450 2C9 = Cytochrome P450 2C9 (Homo sapiens, UniProt P11712); experiment: Inhibition of CYP2C9 in human liver microsomes using diclofenac as substrate upto 10 uM after 10 mins in presence of NADPH by LC-MS/MS analysis; format: ADME
Staphylococcus aureus [1] = experiment: In vivo anti-virulence activity against methicillin-resistant Staphylococcus aureus LRSA56 infected in BALB/c mouse model assessed as reduction in bacterial load in kidney at 0.1 mg bid for 3.5 days administered intraperitoneally 6 hrs post infection by serial dilution method relative to linezolid; format: functional; set-up: scale not given: the % may be the effect or the level left
In short: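 Mice were infected by retro-orbital injection with LRSA56 (5.0 × 10^7 CFU) or LRSA202 (7.0 × 10^7 CFU). Compound was given intraperitoneally 6 h after infection. […] Log10 CFU was counted in kidneys and hearts, with groups compared by two-tailed Mann-Whitney test.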

Staphylococcus aureus [2] = experiment: In vivo anti-virulence activity against methicillin-resistant Staphylococcus aureus NF65Y infected in BALB/c mouse model assessed as reduction in bacterial load in kidney at 0.1 mg bid for 3.5 days administered intraperitoneally 6 hrs post infection by serial dilution method relative to linezolid; format: functional, organism-based
In short: (§1)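 Mice infected retro-orbitally with S. aureus NF65Y (3.5 × 10^8 CFU) or XN108 (2.1 × 10^8 CFU). Test compound given i.p. b.i.d. starting 6 h post-infection. […] Log10 CFU per kidney and heart counted. Two-tailed Mann−Whitney test.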

Staphylococcus aureus [3] = experiment: In vivo anti-virulence activity against methicillin-resistant Staphylococcus aureus XN108 infected in BALB/c mouse model assessed as reduction in bacterial load in kidney at 0.1 mg bid for 3.5 days administered intraperitoneally 6 hrs post infection by serial dilution method relative to vancomycin; format: functional, organism-based; in short: as §1
Staphylococcus aureus [4] = experiment: In vivo anti-virulence activity against Staphylococcus aureus Newman infected in BALB/c mouse model assessed as reduction in bacterial load in heart at 0.2 mg bid for 3.5 days administered orally 6 hrs post infection by serial dilution method relative to control; format: functional, organism-based
In short: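 Mice got 3.1 × 10^7 CFU S. aureus Newman by retro-orbital injection. Oral compound was given b.i.d. for 3.5 d, starting 6 h after infection. […] Log10 CFU was counted per kidney and per heart.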

Rattus norvegicus [5] = experiment: Toxicity in Sprague-Dawley rat at 60 to 1000 mg/kg, po administered as single dose assessed as poisoning symptoms measured during 2 weeks post administration; format: organism-based; details: in vivo, 336 h
In short: (§2)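 Rats, 30 in total, randomised into three groups. Each received a single oral dose of 60, 250 or 1000 mg/kg on day 1. Poisoning symptoms, mortality, behaviour, water and food consumption and body weight monitored immediately and over 2 weeks.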

Rattus norvegicus [6] = experiment: Toxicity in Sprague-Dawley rat at 60 to 1000 mg/kg, po administered as single dose assessed as mortality measured immediately post administration; format: organism-based; details: in vivo; in short: as §2
Rattus norvegicus [7] = experiment: Toxicity in Sprague-Dawley rat at 60 to 1000 mg/kg, po administered as single dose assessed as changes in water consumption measured during 2 weeks post administration; format: organism-based; details: in vivo, 336 h; in short: as §2
Enterococcus faecium = experiment: Antibacterial activity against Enterococcus faecium after 24 hrs by broth dilution method; format: functional
Staphylococcus aureus [8] = experiment: In vivo anti-virulence activity against Staphylococcus aureus NRS271 infected in BALB/c mouse model assessed as reduction in bacterial load in kidney at 0.2 mg bid for 3.5 days administered orally 6 hrs post infection by serial dilution method relative to control; format: functional, organism-based
In short: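 Mice were infected by retro-orbital injection with Mu50 (4.6 × 10^9 CFU) or NRS271 (3.5 × 10^8 CFU). Oral compound was given b.i.d. for 3.5 d, starting 6 h after infection. Log10 CFU was counted per kidney and per heart.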

[9] = biological target: T1, 4,4'-diapophytoene desaturase (4,4'-diaponeurosporene-forming) (Staphylococcus aureus (strain Mu50 / ATCC 700699)) (UniProt Q99R76); details: Staphylococcus aureus subsp. aureus Mu50; 1 uM
T1 sequence (whole entry): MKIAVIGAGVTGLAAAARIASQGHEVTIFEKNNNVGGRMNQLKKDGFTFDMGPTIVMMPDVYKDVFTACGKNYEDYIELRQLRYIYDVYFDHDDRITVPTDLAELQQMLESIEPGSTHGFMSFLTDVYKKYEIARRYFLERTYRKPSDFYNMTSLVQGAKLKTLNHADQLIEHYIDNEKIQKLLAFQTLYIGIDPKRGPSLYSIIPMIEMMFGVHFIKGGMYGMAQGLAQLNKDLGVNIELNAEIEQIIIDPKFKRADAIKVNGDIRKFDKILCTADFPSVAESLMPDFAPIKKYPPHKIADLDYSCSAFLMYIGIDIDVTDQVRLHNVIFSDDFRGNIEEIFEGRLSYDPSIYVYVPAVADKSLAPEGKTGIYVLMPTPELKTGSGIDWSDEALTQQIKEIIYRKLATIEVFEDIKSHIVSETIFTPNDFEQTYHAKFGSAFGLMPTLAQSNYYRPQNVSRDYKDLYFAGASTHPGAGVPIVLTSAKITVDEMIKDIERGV

Sequence of Cytochrome P450 2C9 (P11712 whole entry): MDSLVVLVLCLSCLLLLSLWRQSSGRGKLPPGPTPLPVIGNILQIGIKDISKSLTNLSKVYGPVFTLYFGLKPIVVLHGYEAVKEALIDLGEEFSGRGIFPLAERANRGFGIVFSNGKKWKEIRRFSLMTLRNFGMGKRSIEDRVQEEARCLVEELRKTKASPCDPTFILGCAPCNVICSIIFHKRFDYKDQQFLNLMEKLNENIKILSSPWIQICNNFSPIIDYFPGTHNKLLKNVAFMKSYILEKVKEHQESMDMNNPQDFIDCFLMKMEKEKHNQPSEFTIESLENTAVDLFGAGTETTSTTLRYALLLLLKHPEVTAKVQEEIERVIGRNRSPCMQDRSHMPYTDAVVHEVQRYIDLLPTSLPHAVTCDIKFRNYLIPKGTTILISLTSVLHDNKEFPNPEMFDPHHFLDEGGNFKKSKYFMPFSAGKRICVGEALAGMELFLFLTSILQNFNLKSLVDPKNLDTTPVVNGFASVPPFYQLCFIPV

## CN(C/C=C/c1ccc(-c2ccccc2)cc1)Cc1coc2ccccc12.Cl
Cytochrome P450 2C9
  IC50: > 10 µM
Staphylococcus aureus [1]
  Activity: >54.3%
Staphylococcus aureus [2]
  Activity: Active
Staphylococcus aureus [3]
  Activity: Active
Staphylococcus aureus [4]
  Activity: inactive
Rattus norvegicus [5]
  Activity: Non-Toxic
Rattus norvegicus [6]
  Activity: Non-Toxic
Rattus norvegicus [7]
  Activity: Non-Toxic
Enterococcus faecium
  MIC: > 500 mg/L
Staphylococcus aureus [8]
  Activity: Active
[9]
  Survival: 0.4%
